Measurements: ChEMBL document CHEMBL1148648, “Novel 1,3-disubstituted 8-(1-benzyl-1H-pyrazol-4-yl) xanthines: high affinity and selective A2B adenosine receptor antagonists” (J Med Chem, 2006)

What was measured:
Adenosine receptor A2a = Adenosine receptor A2a (Homo sapiens, UniProt P29274); assay: Displacement of [3H]ZM-241385 from human adenosine A2a receptor expressed in HEK cells; format: cell-based, HEK293
Adenosine receptor A1 = biological target: T1, Adenosine receptor A1 (Homo sapiens, UniProt P30542); assay: Displacement of [3H]CPX from human adenosine A1 receptor expressed in CHO cells
T1 sequence (P30542 whole entry): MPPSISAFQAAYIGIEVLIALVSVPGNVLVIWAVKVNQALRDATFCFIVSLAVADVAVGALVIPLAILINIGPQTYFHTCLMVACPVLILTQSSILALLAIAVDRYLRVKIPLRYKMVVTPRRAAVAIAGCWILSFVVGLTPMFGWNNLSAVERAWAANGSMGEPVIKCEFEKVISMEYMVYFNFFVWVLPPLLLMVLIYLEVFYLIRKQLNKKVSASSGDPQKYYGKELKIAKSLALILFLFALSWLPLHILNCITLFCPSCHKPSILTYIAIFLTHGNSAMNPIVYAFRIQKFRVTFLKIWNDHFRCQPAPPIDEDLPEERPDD

[1] = biological target: Adenosine A2 receptor (Homo sapiens) (UniProt P29275+P29274); assay: Selectivity for human adenosine A2b receptor over adenosine A2a receptor; format: protein assay
Adenosine receptor A2b = biological target: T2, Adenosine receptor A2b (Homo sapiens, UniProt P29275); assay: Displacement of [3H]ZM241385 from human adenosine A2b receptor expressed in HEK cells; format: cell-based, HEK293
T2 sequence (P29275 whole entry): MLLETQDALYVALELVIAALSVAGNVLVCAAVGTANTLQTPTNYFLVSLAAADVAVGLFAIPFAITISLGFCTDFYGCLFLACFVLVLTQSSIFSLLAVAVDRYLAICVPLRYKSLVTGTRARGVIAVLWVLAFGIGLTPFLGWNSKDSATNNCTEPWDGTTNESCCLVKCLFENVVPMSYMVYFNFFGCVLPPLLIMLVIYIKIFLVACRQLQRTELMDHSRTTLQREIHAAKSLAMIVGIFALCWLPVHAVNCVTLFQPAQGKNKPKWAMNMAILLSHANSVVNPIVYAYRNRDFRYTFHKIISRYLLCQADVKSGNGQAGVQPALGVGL

[2] = biological target: Adenosine receptors; A1 & A2b (Homo sapiens) (UniProt P30542+P29275); assay: Selectivity for human adenosine A2b receptor over adenosine A1 receptor; format: protein assay
[3] = biological target: Adenosine receptors; A2b & A3 (Homo sapiens) (UniProt P29275+P0DMS8); assay: Selectivity for human adenosine A2b receptor over adenosine A3 receptor; format: protein assay
Adenosine receptor A3 = biological target: T3, Adenosine receptor A3 (Homo sapiens, UniProt P0DMS8); assay: Displacement of [125I]AB-MECA from human adenosine A3 receptor expressed in CHO cells; format: cell-based
T3 sequence (P0DMS8 whole entry): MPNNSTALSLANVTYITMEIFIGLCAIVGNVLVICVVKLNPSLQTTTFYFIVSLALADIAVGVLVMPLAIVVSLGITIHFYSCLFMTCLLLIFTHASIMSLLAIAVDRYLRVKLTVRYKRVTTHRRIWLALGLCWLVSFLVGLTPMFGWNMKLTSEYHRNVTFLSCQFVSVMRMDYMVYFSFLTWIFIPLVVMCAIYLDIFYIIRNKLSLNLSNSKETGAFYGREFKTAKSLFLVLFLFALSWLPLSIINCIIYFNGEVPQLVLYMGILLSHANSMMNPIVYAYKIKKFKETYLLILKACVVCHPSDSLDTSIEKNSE
Procedure, shortened: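 Membranes from CHO cells stably expressing human A3 receptor, prepared like the A2B membranes. Incubated 90 min at 25 °C with gentle agitation, then filtered and washed 4× in ice-cold TM buffer. Nonspecific binding was defined with 1 µM IB-MECA.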

Adenosine receptor A2a, sequence (P29274 whole entry): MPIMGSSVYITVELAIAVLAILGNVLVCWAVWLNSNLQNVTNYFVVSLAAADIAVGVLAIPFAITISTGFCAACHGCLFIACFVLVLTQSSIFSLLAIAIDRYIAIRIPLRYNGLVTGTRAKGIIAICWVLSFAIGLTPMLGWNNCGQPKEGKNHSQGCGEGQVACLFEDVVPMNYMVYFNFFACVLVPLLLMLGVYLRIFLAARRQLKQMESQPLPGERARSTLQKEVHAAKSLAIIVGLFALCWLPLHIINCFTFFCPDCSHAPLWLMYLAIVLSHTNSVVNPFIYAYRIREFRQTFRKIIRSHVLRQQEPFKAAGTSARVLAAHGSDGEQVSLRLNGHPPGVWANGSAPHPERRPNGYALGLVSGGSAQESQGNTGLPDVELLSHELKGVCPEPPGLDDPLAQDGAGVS

| SMILES | Ki (Adenosine receptor A2a) | Ki (Adenosine receptor A1) | Ratio Ki [1] | Ki (Adenosine receptor A2b) | Ratio Ki [2] | Ratio Ki [3] | Ki (Adenosine receptor A3) |
| --- | --- | --- | --- | --- | --- | --- | --- |
| Cn1c(=O)c2nc(-c3cnn(Cc4ccccc4)c3)[nH]c2n(C)c1=O | 3500 nM | > 6000 nM | 1 | 2300 nM | 2 | – | – |
| CCCn1c(=O)c2nc(-c3cnn(Cc4ccc(C(F)(F)F)cc4)c3)[nH]c2n(CCC)c1=O | 150 nM | 41 nM | 7 | 20 nM | 2 | – | – |
| Cn1c(=O)c2nc(-c3cnn(Cc4cccc(C(F)(F)F)c4)c3)[nH]c2n(C)c1=O | 690 nM | 990 nM | 690 | 1 nM | 990 | 1000 | 1000 nM |
| CCCn1c(=O)c2[nH]c(-c3cc(NC(=O)Cc4ccc(OC)c(OC)c4)nn3C)nc2n(CCC)c1=O | > 1000 nM | > 1000 nM | – | – | – | – | > 1000 nM |
| CCCn1c(=O)c2nc(-c3cnn(Cc4ccc(F)c(F)c4)c3)[nH]c2n(CCC)c1=O | 280 nM | 170 nM | 8 | 35 nM | 7 | – | – |
| CCCn1c(=O)c2nc(-c3cnn(Cc4cccc(Cl)c4F)c3)[nH]c2n(CCC)c1=O | 870 nM | 530 nM | 13 | 58 nM | 9 | – | – |
| CCCn1c(=O)c2nc(-c3cn[nH]c3)[nH]c2n(CCC)c1=O | – | – | 23 | – | 2 | 2 | – |
| CCn1c(=O)c2nc(-c3cnn(Cc4cccc(F)c4)c3)[nH]c2n(CC)c1=O | 290 nM | 380 nM | 58 | 5 nM | 76 | – | – |
| CCCn1c(=O)c2nc(-c3cnn(Cc4ccc(Cl)cc4)c3)[nH]c2n(CCC)c1=O | 88 nM | 7 nM | 4 | 18 nM | 0.5 | – | – |
| CCCn1c(=O)c2[nH]c(-c3cn[nH]c3)nc2n(CCC)c1=O | 230 nM | 20 nM | – | 9 nM | – | – | 23 nM |
| CCCn1c(=O)c2nc(-c3cnn(CCCc4ccccc4)c3)[nH]c2n(CCC)c1=O | 220 nM | 77 nM | 2 | 100 nM | 0.7 | – | – |

More lines, in order of falling Ki (Adenosine receptor A2a), values ahead:

| Ki (Adenosine receptor A2a) | Ki (Adenosine receptor A1) | Ratio Ki [1] | Ki (Adenosine receptor A2b) | Ratio Ki [2] | Ratio Ki [3] | Ki (Adenosine receptor A3) | SMILES |
| --- | --- | --- | --- | --- | --- | --- | --- |
| 1400 nM | 1200 nM | 63 | 22 nM | 54 | 129 | 2800 nM | CCCn1c(=O)c2nc(-c3cnn(Cc4cc(C(F)(F)F)ccc4Cl)c3)[nH]c2n(CCC)c1=O |
| 570 nM | 17 nM | 7 | 74 nM | 0.2 | – | – | CCCn1c(=O)c2nc(-c3cnn(CCc4ccccc4)c3)[nH]c2n(CCC)c1=O |
| 400 nM | 170 nM | 27 | 14 nM | 12 | 10 | 150 nM | CCCn1c(=O)c2[nH]c(-c3cnn(Cc4cccc(C(F)(F)F)c4)c3)nc2n(CCC)c1=O |
| 290 nM | 76 nM | 26 | 11 nM | 7 | 15 | 170 nM | CCCn1c(=O)c2[nH]c(-c3cnn(Cc4ccccc4)c3)nc2n(CCC)c1=O |
| 230 nM | 170 nM | 18 | 14 nM | 13 | 4 | 56 nM | CCCn1c(=O)c2[nH]c(-c3cnn(Cc4cccc(F)c4)c3)nc2n(CCC)c1=O |
| 200 nM | 460 nM | 7 | 27 nM | 17 | – | – | Cn1c(=O)c2[nH]c(-c3cnn(Cc4cccc(F)c4)c3)nc2n(C)c1=O |
| 79 nM | 31 nM | 4 | 18 nM | 2 | – | – | CCCn1c(=O)c2nc(-c3cnn(Cc4cccc(Cl)c4)c3)[nH]c2n(CCC)c1=O |
| 70 nM | 34 nM | 2 | 34 nM | 1 | – | – | CCCn1c(=O)c2nc(-c3cnn(Cc4cccc(OC)c4)c3)[nH]c2n(CCC)c1=O |
